PAFAH1B2 inh: blocks human PAF acetylhydrolase 1b catalytic subunit 2 | P68402 | recombinant PAFAH1B2, FP-rhodamine activity probe, fluorescence polarization | inhibition, % at 3.39 µM | 340,000 compounds, 1.2% hits | AID 492953;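 active = inhibition above the mean of all tested compounds plus 3 SD, cut at about 24% in these data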;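 also: 0% = enzyme with DMSO and 100% = wells lacking PAFAH1B2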
Target sequence (P68402 whole entry, looked up): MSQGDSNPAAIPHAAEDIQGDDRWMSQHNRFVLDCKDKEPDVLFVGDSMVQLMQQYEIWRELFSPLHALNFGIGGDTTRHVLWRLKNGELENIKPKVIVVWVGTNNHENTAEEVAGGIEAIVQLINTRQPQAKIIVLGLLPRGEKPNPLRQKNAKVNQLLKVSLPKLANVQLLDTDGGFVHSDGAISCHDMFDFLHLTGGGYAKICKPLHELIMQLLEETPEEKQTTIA
PAFAH1B3 FP inh: inhibitors of human PAFAH1B3; Q15102; recombinant PAFAH1B3, FP-rhodamine probe, fluorescence polarization; inhibition, % at 3.39 µM; 340,000 compounds, 0.28% hits; AID 492972;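 active = inhibition above the screen-wide average of all tested compounds plus 3 SD, cut at about 25% in these data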;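 also: 0% = enzyme with DMSO only and 100% = wells lacking PAFAH1B3 protein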
Apaf1 inhib: inhibitors of human Apaf-1 apoptosome. 330,000 compounds, 0.71% hits. inhibition, % at 20 µM. reconstituted apoptosome caspase-3 activity, DEVD-Rh110 fluorescence. O14727; active = inhibition of at least 40% at 20 µM;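 also: plate controls were DMSO wells for no effect and DEVD-CHO caspase inhibitor wells for full effect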
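System: reconstituted apoptosome with Apaf-1, cytochrome c, caspase-9, procaspase-3, dATP; Signal: Rh110 fluorescence intensity; Schedule: 30 min compound preincubation, 50 min activation, room temperature; Reagent: cytochrome c trigger plus (Z-DEVD)2-Rh110 caspase-3 substrate.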
pPAFAH FP inh: inhibitors of human plasma PAF acetylhydrolase (pPAFAH). recombinant pPAFAH, FP-rhodamine probe fluorescence polarization. inhibition, % at 3.39 µM. 330,000 compounds, 1.5% hits. AID 463082;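 active = inhibition above the mean inhibition across the screen plus 3 SD, cut at about 25% in these data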;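 also: inhibitors block binding of the rhodamine activity-based probe so polarization drops; 0% = enzyme with DMSO and 100% = wells lacking pPAFAH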
PAFAH2 FP inh: inhibitors of human PAFAH2; recombinant PAFAH2, FP-rhodamine activity probe, fluorescence polarization; inhibition, % at 3.39 µM; 340,000 compounds, 0.99% hits; AID 492956;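 active = inhibition above the mean over all tested compounds plus 3 SD, cut at about 30% in these data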;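 also: inhibitors block probe labeling of enzyme so polarization drops; 0% = enzyme with DMSO and 100% = wells lacking PAFAH2 protein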
PAFAH2 confirm: PAFAH2 (human) inhibition, confirmed. shares compounds with PAFAH2 FP inh. recombinant PAFAH2, FP-rhodamine activity probe, fluorescence polarization. inhibition, % at 3.39 µM. 2,300 compounds, 65% hits. AID 493030;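 active = mean inhibition over three repeats above a set limit taken from the earlier primary screen, cut at about 30% in these data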;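 also: inhibitor blocks binding of rhodamine activity probe so polarization falls; 0% = enzyme with DMSO and 100% = wells lacking PAFAH2 protein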
PAFAH1B3 conf FP: PAFAH1B3 (human) inhibition, confirmed | shares compounds with PAFAH1B3 FP inh | recombinant PAFAH1B3, FP-Rh activity-based probe, fluorescence polarization | inhibition, % at 3.39 µM | 390 compounds, 30% hits | AID 493032;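 active = average inhibition over triplicate runs above the hit cutoff set in the earlier primary screen, cut at about 25% in these data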;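 also: 0% = enzyme with DMSO and 100% = wells lacking PAFAH1B3 protein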
Numbers without * were called inactive; . = not tested or not shown. Hits are enriched below; roughly 3.1% of the tested compounds scored in any of these assays.

SMILES | PAFAH1B2 inh | PAFAH1B3 FP inh | Apaf1 inhib | pPAFAH FP inh | PAFAH2 FP inh | others
COC(=O)C1=C(c2ccccc2OCc2ccccc2)C[C@@H]2CC[C@H]1N2C(=O)NC1CCN(Cc2ccccc2)CC1 | 5 | -8 | 39 | -9 | 4
CN1C(=O)NC(=O)/C(=C/c2ccc([N+](=O)[O-])o2)C1=O | . | . | -1 | 12 | .
CN1C(=O)C(O)N=C(c2ccccc2)c2ccccc21 (stereo not drawn) | 6 | 9 | -1 | 0 | 1
O=[N+]([O-])c1ccc(N2CCCCC2)c2ncccc12 | 6 | 4 | 5 | 2 | 5
NC(=O)Nc1ccc(C(=O)OCC(=O)Nc2ccc(Cl)cc2C(=O)c2ccccc2)cc1 | -1 | -4 | 6 | 3 | 70* | PAFAH2 confirm=52*
CC12CCC(=O)C=C1CCC1C2CCC2(C)C(O)CCC12 (stereo not drawn) | -2 | 5 | -2 | 0 | 34* | PAFAH2 confirm=-5
CCC(=O)c1cn(Cc2ccccc2)c2ccccc12 | 9 | 14 | 7 | 2 | -6
CCc1ccc2c(CN3CC=C(c4ccccc4)CC3)cc(=O)oc2c1 | 2 | 27* | 2 | 2 | -3 | PAFAH1B3 conf FP=6
COC12CCC3(CC1C(C)(O)C(C)(C)C)[C@H]1Cc4ccc(O)c5c4[C@@]3(CCN1CC1CC1)C2O5 (stereo partly drawn) | -1 | 3 | 9 | 0 | -2
Cc1cc(/C=C2/C(=O)NC(=O)N(Cc3ccco3)C2=O)c(C)n1-c1ccccc1O | 5 | 8 | 13 | 11 | 32* | PAFAH2 confirm=26
CCCCn1c(NS(=O)(=O)c2ccccc2)c(C(=O)OCC)c2nc3ccccc3nc21 | 24 | 51* | . | 18 | 14 | PAFAH1B3 conf FP=5
CCC1([N+](=O)[O-])COP(N)(=O)OC1 (stereo not drawn) | 1 | -1 | . | . | -1
Oc1cccc2nc3ccccc3nc12 | 2 | 35* | 5 | 12 | 14 | PAFAH1B3 conf FP=10
